Measured values from ChEMBL document CHEMBL1149737, “Brominated polyacetylenic acids from the marine sponge Xestospongia muta: inhibitors of HIV protease” (J Nat Prod, 1992).
Activity calls are given as the source filed them. No cut-off for these calls is given here.

Legend:
Sus scrofa = species on record: Sus scrofa; test: Inhibition of pig malic dehydrogenase at 100 ug/ml
[1] = molecular target: T1, ATP-citrate synthase (Rattus norvegicus) (UniProt P16638); test: Inhibition of rat ATP citrate lyase at 100 ug/ml
T1 sequence (whole entry): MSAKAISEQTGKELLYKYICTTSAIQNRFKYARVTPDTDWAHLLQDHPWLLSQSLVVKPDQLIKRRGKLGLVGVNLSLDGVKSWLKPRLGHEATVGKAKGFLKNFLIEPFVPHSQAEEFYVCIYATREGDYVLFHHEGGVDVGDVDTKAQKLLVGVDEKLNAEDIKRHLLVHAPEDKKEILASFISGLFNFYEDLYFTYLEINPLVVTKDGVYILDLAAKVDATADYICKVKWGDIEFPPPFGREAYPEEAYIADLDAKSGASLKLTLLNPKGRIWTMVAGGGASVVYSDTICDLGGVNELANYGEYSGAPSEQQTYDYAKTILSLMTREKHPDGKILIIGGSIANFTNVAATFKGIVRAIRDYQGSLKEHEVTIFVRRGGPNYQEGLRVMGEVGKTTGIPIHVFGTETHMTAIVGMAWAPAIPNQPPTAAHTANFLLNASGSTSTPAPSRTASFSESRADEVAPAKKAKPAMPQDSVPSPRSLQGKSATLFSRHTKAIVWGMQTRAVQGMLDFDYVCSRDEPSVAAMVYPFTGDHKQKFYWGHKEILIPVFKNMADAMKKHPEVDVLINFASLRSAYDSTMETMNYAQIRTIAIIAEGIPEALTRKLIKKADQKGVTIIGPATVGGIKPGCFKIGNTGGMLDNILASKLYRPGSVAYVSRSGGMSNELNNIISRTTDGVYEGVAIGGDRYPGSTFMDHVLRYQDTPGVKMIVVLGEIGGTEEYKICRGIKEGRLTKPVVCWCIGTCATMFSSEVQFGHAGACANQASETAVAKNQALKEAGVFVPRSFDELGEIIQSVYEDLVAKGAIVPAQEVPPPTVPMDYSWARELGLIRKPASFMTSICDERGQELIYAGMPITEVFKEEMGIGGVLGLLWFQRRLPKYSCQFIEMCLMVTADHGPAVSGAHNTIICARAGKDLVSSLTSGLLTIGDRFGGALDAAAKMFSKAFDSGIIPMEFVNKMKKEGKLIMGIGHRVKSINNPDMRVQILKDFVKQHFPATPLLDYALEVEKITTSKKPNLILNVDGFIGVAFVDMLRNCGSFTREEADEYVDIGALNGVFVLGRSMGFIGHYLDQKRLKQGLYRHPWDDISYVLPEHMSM

Protease = Protease (Human immunodeficiency virus 1, UniProt Q9YQ12); test: Inhibition of HIV1 protease-mediated proteolysis of rabbit muscle lactate dehydrogenase by spectrophotometry; assay type: single protein
In short: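 Purified HIV-1 protease (0.8 µg) with rabbit muscle LDH (0.5–2 mg/ml) in 80 mM Na acetate pH 4.7, 1 mM EDTA, 1 mM DTT, 0.2 M NaCl, 37°, 10–60 min. Aliquots were diluted into 0.1 M K phosphate pH 7.0, 30 min RT. Residual LDH was read as NADH loss at 340 nm (7.6 mM pyruvate, 0.2 mM NADH, 37°) from initial slopes. Controls lacked protease.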

MOLT-4 = test: Cytotoxicity against human MOLT4 cells; assay type: functional, cell-based

Sequence of Protease (Q9YQ12 whole entry): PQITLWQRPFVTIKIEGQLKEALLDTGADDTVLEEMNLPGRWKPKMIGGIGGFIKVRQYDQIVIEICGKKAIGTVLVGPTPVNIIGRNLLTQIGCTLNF

Row | Compound | Activity (Sus scrofa) | Activity [1] | IC50 (Protease) [µM] | Activity (MOLT-4)
1 | O=C(O)CCCC#C/C=C/CCCC/C=C/C#C/C=C/Br | inactive | inactive | 10 | Active
2 | O=C(O)CCCC#CC#C/C=C/CCCCC#C/C=C/Br | inactive | inactive | 8 | Active
3 | O=C(O)CCCC#CC#C/C=C/CCCCCC/C=C/Br | inactive | inactive | 12 | Active
4 | COC(=O)CCCC#CC#C/C=C/CCCCCC/C=C/Br | inactive | inactive | 10 | Active

These reach a lower IC50 (Protease). Values come first.

Row | Activity (Sus scrofa) | Activity [1] | IC50 (Protease) [µM] | Compound | Activity (MOLT-4)
5 | inactive | inactive | 7 | O=C(O)CCCC#CC#C/C=C/CCCC/C=C/C#CBr | Active
6 | inactive | inactive | 6 | O=C(O)CCCC#CC#C/C=C/CC/C=C/C#C/C=C/Br | Active
